How the values were obtained:
[1] = Induction of HNO release in phosphate buffer saline after 48 hrs by phosphine-trapping based LC-MS assay relative to control; format: physicochemical
Procedure, shortened: (§1)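 Test compound (20 µM final) was incubated in PBS pH 7.4 containing 7.5% DMSO with a phosphine HNO trap (1 mM final) and 4-hydroxybenzophenone internal standard (5.05 µM), in a sealed vial at 37 °C for 2 h or 48 h. The reaction was quenched with H2O2, dried, and redissolved in methanol. HNO-derived amide was quantified by ESI-negative LC-MS against a standard curve. % is of a theoretical 1 mol HNO/mol, mean of triplicates.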

[2] = Induction of HNO release in phosphate buffer saline after 2 hrs by phosphine-trapping based LC-MS assay relative to control; format: physicochemical; procedure, shortened: as §1
[3] = Induction of nitric oxide release in phosphate buffer solution after 1.5 hrs by Griess method relative to control; format: physicochemical
Procedure, shortened: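 Test compound at 5.0×10^-2 mM was incubated in phosphate buffer pH 7.4 at 37 °C for 1.5 h. NO was estimated indirectly as nitrite by the Griess reaction. % nitrite is based on a theoretical maximum of 2 mol NO/mol compound, mean of n = 3.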

[4] = Induction of nitric oxide release in phosphate buffer solution after 2 to 4 hrs by Griess method relative to control; format: physicochemical
Procedure, shortened: (§2)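 Test compound at 5.0 × 10^-2 mM in PBS pH 7.4 at 37 °C for 2 or 4 h. Nitrite formed from NO was quantified by the Griess reaction and expressed as % of a theoretical maximum of 2 mol NO/mol compound; mean of n = 3.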

Mus musculus [5] = assay: Effect on cardiac hemodynamic parameter in C57 black mouse assessed as heart rate at 13.7 to 60.345 umol/kg, po after 3 hrs (reference value: 439 +/- 73 bpm); format: functional
Mus musculus [6] = assay: Antihypertensive activity in C57 black mouse assessed as mean blood pressure at 13.7 to 60.345 umol/kg, po after 6 hrs (reference value: 105.7 +/- 9.3 mmHg); format: functional
Mus musculus [7] = assay: Antihypertensive activity in C57 black mouse assessed as diastolic blood pressure at 13.7 to 60.345 umol/kg, po after 6 hrs (reference value: 85.3 +/- 11.5 mmHg); format: functional, Artery
Mus musculus [8] = assay: Antihypertensive activity in C57 black mouse assessed as systolic blood pressure at 13.7 to 60.345 umol/kg, po after 6 hrs (reference value: 126.2 +/- 7.2 mmHg); format: functional, Artery
Mus musculus [9] = assay: Effect on cardiac hemodynamic parameter in C57 black mouse assessed as heart rate at 13.7 to 60.345 umol/kg, po after 3 hrs (reference value: 448 +/- 72 bpm); format: functional
Mus musculus [10] = assay: Antihypertensive activity in C57 black mouse assessed as mean blood pressure at 13.7 to 60.345 umol/kg, po after 3 hrs (reference value: 97.5 +/- 8.7 mmHg); format: functional
Mus musculus [11] = assay: Antihypertensive activity in C57 black mouse assessed as diastolic blood pressure at 13.7 to 60.345 umol/kg, po after 3 hrs (reference value: 77.2 +/- 11.3 mmHg); format: functional, Artery
Mus musculus [12] = assay: Antihypertensive activity in C57 black mouse assessed as systolic blood pressure at 13.7 to 60.345 umol/kg, po after 3 hrs (reference value: 118.3 +/- 6.1 mmHg); format: functional, Artery
Mus musculus [13] = assay: Effect on cardiac hemodynamic parameter in C57 black mouse assessed as heart rate at 13.7 to 60.345 umol/kg, po after 1 hr (reference value: 449 +/- 40 bpm); format: functional
Mus musculus [14] = assay: Antihypertensive activity in C57 black mouse assessed as mean blood pressure at 13.7 to 60.345 umol/kg, po after 1 hr (reference value: 106 +/- 11 mmHg); format: functional
Mus musculus [15] = assay: Antihypertensive activity in C57 black mouse assessed as diastolic blood pressure at 13.7 to 60.345 umol/kg, po after 1 hr (reference value: 85.5 +/- 12.6 mmHg); format: functional, Artery
Mus musculus [16] = assay: Antihypertensive activity in C57 black mouse assessed as systolic blood pressure at 13.7 to 60.345 umol/kg, po after 1 hr (reference value: 126.5 +/- 9.4 mmHg); format: functional, Artery
Heart [17] = assay: Ionotropic activity in C57BL/6 mouse heart assessed as coronary flow rate at 100 uM after 20 mins by hemodynamic analysis (reference value: 2.62 +/- 0.1 ml/min); format: functional
Procedure, shortened: (§3)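 Isolated C57BL/6 mouse hearts perfused retrogradely (Langendorff) at constant pressure (90 cm H2O) with 95% O2/5% CO2-aerated Krebs-Henseleit buffer at 37 °C. After 20 min stabilization, hearts were perfused with compound at 10 or 100 µM for 20 min. Measured: heart rate, rates of contraction and relaxation, LVDP and coronary flow. Comparison to baseline; mean ± SEM, n = 4.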

Heart [18] = assay: Ionotropic activity in C57BL/6 mouse heart assessed as increase in coronary flow rate at 10 uM after 20 mins by hemodynamic analysis relative to control; format: functional; procedure, shortened: as §3
Heart [19] = assay: Ionotropic activity in C57BL/6 mouse heart assessed as heart rate at 100 uM after 20 mins by hemodynamic analysis (reference value: 342 +/- 11 bpm); format: functional; procedure, shortened: as §3
Heart [20] = assay: Ionotropic activity in C57BL/6 mouse heart assessed as decrease in heart rate at 10 uM after 20 mins by hemodynamic analysis relative to control; format: functional; set-up: scale not given: the % may be the effect or the level left; procedure, shortened: as §3
Heart [21] = assay: Ionotropic activity in C57BL/6 mouse heart assessed as rate of relaxation at 100 uM after 20 mins by hemodynamic analysis (reference value: -3318 +/- 161 cmH2O/ms); format: functional; procedure, shortened: as §3
Heart [22] = assay: Ionotropic activity in C57BL/6 mouse heart assessed as increase in rate of relaxation at 10 uM after 20 mins by hemodynamic analysis relative to control; format: functional; set-up: scale not given: the % may be the effect or the level left; procedure, shortened: as §3
Heart [23] = assay: Ionotropic activity in C57BL/6 mouse heart assessed as rate of contraction at 100 uM after 20 mins by hemodynamic analysis (reference value: 4178 +/- 141 cmH2O/ms); format: functional; procedure, shortened: as §3
Heart [24] = assay: Ionotropic activity in C57BL/6 mouse heart assessed as increase in rate of contraction at 10 uM after 20 mins by hemodynamic analysis relative to control; format: functional; procedure, shortened: as §3
Heart [25] = assay: Positive ionotropic activity in C57BL/6 mouse heart assessed as left ventricular developing pressure at 100 uM after 20 mins by hemodynamic analysis (reference value: 169 +/- 2 cmH2O); format: functional; procedure, shortened: as §3
Heart [26] = assay: Positive ionotropic activity in C57BL/6 mouse heart assessed as increase in left ventricular developing pressure at 10 uM after 20 mins by hemodynamic analysis relative to control; format: functional; procedure, shortened: as §3
[27] = Induction of nitric oxide release in phosphate buffer solution after 4 hrs by Griess method relative to control; format: physicochemical; procedure, shortened: as §2
[28] = Induction of nitric oxide release in phosphate buffer solution after 2 hrs by Griess method relative to control; format: physicochemical; procedure, shortened: as §2
[29] = Ratio of IPA/No half life to compound half life in phosphate buffered saline at pH 7.4; format: physicochemical; conditions: buffer
[30] = Half life of the compound in phosphate buffered saline at 300 uM after 24 hrs at pH 7.4 by diazeniumdiolate chromophore-based UV-Vis spectrophotometric analysis; format: physicochemical
Procedure, shortened: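 Compound at 300 µM final (added from 6 mM DMSO stock; 5% DMSO final) in pH 7.4 phosphate buffer, stirred at 37 °C for 0-24 h. Spectra scanned at 200-400 nm over time. Decay of the diazeniumdiolate absorbance at 259 nm was fitted as first order by linear regression of ln(At − A∞) versus time, and t1/2 = ln2/k.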

[31] = Induction of HNO release in phosphate buffer saline after 2 to 4 hrs by phosphine-trapping based LC-MS assay relative to control; format: physicochemical
Procedure, shortened: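 HNO trapping assay. Test compound at 20 µM with phosphine trap at 1 mM and 4-hydroxybenzophenone internal standard at 5.05 µM, in PBS pH 7.4 containing 7.5% DMSO, sealed, 37 °C. Quenched with H2O2, then dried and redissolved in methanol. HNO-derived amide quantified by ESI-negative LC-MS against a standard curve (0.2-10 µg/mL). Result is % of 1 mol HNO/mol compound; mean of triplicates.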

CC(C)N[N+]([O-])=N[O-].[Na+]
Activity [1]: 5.1%
Activity [2]: 5.4%
Activity [3]: 62%

CN(N=O)c1ccc(C#N)cc1
Activity [4]: 100%

[Na+].[O-]/N=[N+](/[O-])N1C2CCC1c1ccccc12
Activity (Mus musculus [5]): 466 bpm
Activity (Mus musculus [6]): 101.1 mmHg
Activity (Mus musculus [7]): 87.2 mmHg
Activity (Mus musculus [8]): 128.9 mmHg
Activity (Mus musculus [9]): 554 bpm
Activity (Mus musculus [10]): 85.8 mmHg
Activity (Mus musculus [11]): 75.4 mmHg
Activity (Mus musculus [12]): 106.5 mmHg
Activity (Mus musculus [13]): 605 bpm
Activity (Mus musculus [14]): 82.3 mmHg
Activity (Mus musculus [15]): 70.6 mmHg
Activity (Mus musculus [16]): 105.5 mmHg
Activity (Heart [17]): 3.92 mL/min
Activity (Heart [18]): 53%
Activity (Heart [19]): 307 bpm
Activity (Heart [20]): 22%
Activity (Heart [21]): -3945 cmH2O/ms
Activity (Heart [22]): 9%
Activity (Heart [23]): 5547 cmH2O/ms
Activity (Heart [24]): 30%
Activity (Heart [25]): 213 cmH2O
Activity (Heart [26]): 24%
Activity [1]: 20.2%
Activity [2]: 22.3%
Activity [27]: 21.5%
Activity [28]: 19%
Ratio [29]: 7.7
half-life at 300 µM [30]: 17.8 min

CN(c1ccc(C#N)cc1)N(O)N=O
Activity [31]: 100%
half-life at 300 µM [30]: 11 min

[Na+].[Na+].[O-][N+]([O-])=NO [ANGELI'S SALT]
Activity [1]: 85.7%
Activity [2]: 85.9%
Activity [27]: 20.8%
Activity [28]: 21.3%
